Tests used:
[1] = tested on: Human immunodeficiency virus 1; assay: Antiviral activity by observing cytopathic effect induced by HIV-1 strain IIIB in de novo infected MT-4 cells; format: functional, organism-based; details: Human immunodeficiency virus 1, MT4
[2] = biological target: Human immunodeficiency virus type 1 protease (Human immunodeficiency virus 1, UniProt Q72874); assay: Inhibitory constant against HIV-1 protease
Outline: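 HIV-1 proteinase expressed in E. coli JM 105 and purified to homogeneity. Initial rates were taken from the absorbance decrease at 298 nm. IC50 came from a fit of the initial velocities. Ki was derived from IC50 accounting for enzyme, substrate and Km. Mean of two determinations.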

Structure (SMILES)	IC50 [1]	Ki [2]
CC(C)[C@H](NC(=O)CCCCCN)C(=O)N[C@@H](Cc1ccccc1)[C@@H](O)[C@@H](NCc1ccccc1)C(=O)N[C@H](C(=O)NCc1ccccc1)C(C)C	> 3000 nM	33 nM
CC(C)[C@H](NC(=O)[C@H](NCc1ccccc1)[C@H](O)[C@H](Cc1ccccc1)NC(=O)[C@H](C)NC(=O)OCc1ccccc1)C(=O)NCc1ccccc1	> 3000 nM	34 nM
CC(C)[C@H](NC(=O)OC(C)(C)C)C(=O)N[C@@H](Cc1ccccc1)[C@@H](O)[C@@H](NCc1ccccc1)C(=O)N[C@H](C(=O)NCc1ccccc1)C(C)C	> 3000 nM	215 nM
CC(C)[C@H](NC(=O)OCc1ccccc1)C(=O)N[C@@H](Cc1ccccc1)[C@@H](O)[C@@H](NCc1cccc2ccccc12)C(=O)N[C@H](C(=O)NCc1ccccc1)C(C)C	> 3000 nM	26 nM
CC(C)C[C@H](NC(=O)[C@H](NCc1ccccc1)[C@H](O)[C@H](Cc1ccccc1)NC(=O)[C@@H](NC(=O)OCc1ccccc1)C(C)C)C(=O)NCc1ccccc1	> 3000 nM	44 nM
CC(C)[C@H](NC(=O)[C@H](NCc1ccccc1)[C@H](O)[C@H](Cc1ccccc1)NC(=O)[C@H](Cc1c[nH]c2ccccc12)NC(=O)OCc1ccccc1)C(=O)NCc1ccccc1	> 3000 nM	200 nM
CC(C)[C@H](NC(=O)OCc1ccccc1)C(=O)N[C@@H](Cc1ccccc1)[C@@H](O)[C@@H](NCc1ccc(Cl)cc1)C(=O)N[C@H](C(=O)NCc1ccccc1)C(C)C	400 nM	17 nM
CC(C)[C@H](NC(=O)OCc1ccccc1)C(=O)N[C@@H](Cc1ccccc1)[C@@H](O)[C@@H](NCc1ccc(Cl)cc1)C(=O)N[C@H](C(=O)NCc1nc2ccccc2[nH]1)C(C)C	120 nM	6.1 nM
CC(C)[C@H](NC(=O)OCc1ccccc1)C(=O)N[C@@H](Cc1ccccc1)[C@@H](O)[C@@H](NCc1ccccc1)C(=O)N[C@H](C(=O)NC(C)(C)C)C(C)C	> 3000 nM	72 nM
CC(C)[C@H](NC(=O)OCc1ccccc1)C(=O)N[C@@H](Cc1ccccc1)[C@@H](O)[C@@H](NCc1ccccc1)C(=O)N[C@H](C(=O)NCc1ccccn1)C(C)C	1140 nM	12 nM
CC(C)[C@H](NC(=O)OCc1ccccc1)C(=O)N[C@@H](Cc1ccccc1)[C@@H](O)[C@@H](NCc1ccccc1)C(=O)N[C@H](C(=O)NCc1nc2ccccc2[nH]1)C(C)C	140 nM	13 nM
CCCCN[C@@H](C(=O)N[C@H](C(=O)NCc1ccccc1)C(C)C)[C@H](O)[C@H](Cc1ccccc1)NC(=O)[C@@H](NC(=O)OCc1ccccc1)C(C)C	> 3000 nM	23 nM
CC(C)[C@H](NC(=O)OCc1ccccc1)C(=O)N[C@@H](Cc1ccccc1)[C@@H](O)[C@@H](NCCc1c[nH]c2ccccc12)C(=O)N[C@H](C(=O)NCc1ccccc1)C(C)C	> 3000 nM	61 nM
CC(C)[C@H](NC(=O)OCc1ccccc1)C(=O)N[C@@H](Cc1ccccc1)[C@@H](O)[C@@H](NCc1ccccc1)C(=O)N[C@@H](CC(N)=O)C(=O)NCc1ccccc1	> 3000 nM	42 nM
CC(C)[C@H](NC(=O)OCc1ccccc1)C(=O)N[C@@H](Cc1ccccc1)[C@@H](O)[C@@H](NCCc1ccccc1)C(=O)N[C@H](C(=O)NCc1ccccc1)C(C)C	> 3000 nM	34 nM
CC(C)[C@H](NC(=O)[C@H](NCc1ccccc1)[C@H](O)[C@H](Cc1ccccc1)NC(=O)[C@@H](NC(=O)OCc1ccccc1)c1ccccc1)C(=O)NCc1ccccc1	> 3000 nM	51 nM
CC(C)[C@H](NC(=O)OCc1ccccc1)C(=O)N[C@@H](Cc1ccccc1)[C@@H](O)[C@@H](NC1CCCCC1)C(=O)N[C@H](C(=O)NCc1ccccc1)C(C)C	940 nM	33.5 nM
CC(C)[C@H](NC(=O)OCc1ccccc1)C(=O)N[C@@H](Cc1ccccc1)[C@@H](O)[C@@H](NCc1ccccc1)C(=O)N[C@H](C(=O)NCCc1c[nH]c2ccccc12)C(C)C	> 3000 nM	10.6 nM
CC(C)[C@H](NC(=O)OCc1ccccc1)C(=O)N[C@@H](Cc1ccccc1)[C@@H](O)[C@@H](Nc1ccc(-c2ccccc2)cc1)C(=O)N[C@H](C(=O)NCc1ccccc1)C(C)C	> 3000 nM	59 nM
CC(C)[C@H](NC(=O)c1ccc2ccccc2n1)C(=O)N[C@@H](Cc1ccccc1)[C@@H](O)[C@@H](NCc1ccccc1)C(=O)N[C@H](C(=O)NCc1ccccc1)C(C)C	1610 nM	10.2 nM

Structure (SMILES)	IC50 [1]	Ki [2]
CC(C)[C@H](NC(=O)OCc1ccccn1)C(=O)N[C@@H](Cc1ccccc1)[C@@H](O)[C@@H](NCc1ccccc1)C(=O)N[C@H](C(=O)NCc1ccccc1)C(C)C	350 nM	8.6 nM
CC[C@H](C)[C@H](NC(=O)[C@H](NCc1ccccc1)[C@H](O)[C@H](Cc1ccccc1)NC(=O)[C@@H](NC(=O)OCc1ccccc1)C(C)C)C(=O)NCc1ccccc1	> 3000 nM	> 3000 nM
CC[C@@H](C)[C@H](NC(=O)OCc1ccccc1)C(=O)N[C@@H](Cc1ccccc1)[C@@H](O)[C@@H](NCc1ccccc1)C(=O)N[C@H](C(=O)NCc1ccccc1)C(C)C	> 3000 nM	8.3 nM
CCOC(=O)[C@@H](NC(=O)[C@H](NCc1ccccc1)[C@H](O)[C@H](Cc1ccccc1)NC(=O)[C@@H](NC(=O)OCc1ccccc1)C(C)C)C(C)C	> 3000 nM	1200 nM
CC(C)[C@H](NC(=O)[C@H](NCc1ccccc1)[C@H](O)[C@H](Cc1ccccc1)NC(=O)[C@H](Cc1cnc[nH]1)NC(=O)OCc1ccccc1)C(=O)NCc1ccccc1	> 3000 nM	29 nM
CC(C)[C@H](NC(=O)[C@H](NCc1ccccc1)[C@H](O)[C@H](Cc1ccccc1)NC(=O)[C@@H](NC(=O)N(C)Cc1nc2ccccc2[nH]1)C(C)C)C(=O)NCc1ccccc1	270 nM	10.2 nM
CC(C)[C@H](NC(=O)OCc1ccccc1)C(=O)N[C@@H](Cc1ccccc1)[C@@H](O)[C@@H](NCCc1ccccn1)C(=O)N[C@H](C(=O)NCc1ccccc1)C(C)C	> 3000 nM	200 nM
CC(C)[C@H](NC(=O)[C@H](NCc1ccccc1)[C@H](O)[C@H](Cc1ccccc1)NC(=O)[C@H](CO)NC(=O)OCc1ccccc1)C(=O)NCc1ccccc1	2500 nM	153 nM
CC(C)[C@H](NC(=O)CCc1nc2ccccc2[nH]1)C(=O)N[C@@H](Cc1ccccc1)[C@@H](O)[C@@H](NCc1ccccc1)C(=O)N[C@H](C(=O)NCc1ccccc1)C(C)C	180 nM	9.9 nM
CC(C)[C@H](NC(=O)[C@H](NCc1ccccc1)[C@H](O)[C@H](Cc1ccccc1)NC(=O)[C@H](CCC(N)=O)NC(=O)OCc1ccccc1)C(=O)NCc1ccccc1	2000 nM	45 nM
CC(C)[C@H](NC(=O)OCc1ccccc1)C(=O)N[C@@H](Cc1ccccc1)[C@@H](O)[C@@H](NCc1ccc(Br)cc1)C(=O)N[C@H](C(=O)NCc1ccccc1)C(C)C	350 nM	23 nM
CC(C)C[C@H](NC(=O)OCc1ccccc1)C(=O)N[C@@H](Cc1ccccc1)[C@@H](O)[C@@H](NCc1ccccc1)C(=O)N[C@H](C(=O)NCc1ccccc1)C(C)C	> 3000 nM	65 nM
CC(C)[C@H](NC(=O)[C@H](NCc1ccccc1)[C@H](O)[C@H](Cc1ccccc1)NC(=O)[C@H](CC(N)=O)NC(=O)OCc1ccccc1)C(=O)NCc1ccccc1	1010 nM	10.4 nM
CC(C)[C@H](NC(=O)OCc1ccccc1)C(=O)N[C@@H](Cc1ccccc1)[C@@H](O)[C@@H](Nc1ccccc1)C(=O)N[C@H](C(=O)NCc1ccccc1)C(C)C	1340 nM	6.9 nM
CC(C)[C@H](NC(=O)OCc1ccccc1)C(=O)N[C@@H](Cc1ccccc1)[C@@H](O)[C@@H](NCc1ccccc1)C(=O)N[C@H](C(=O)OCc1nc2ccccc2[nH]1)C(C)C	> 3000 nM	29 nM
CC[C@H](NC(=O)OCc1ccccc1)C(=O)N[C@@H](Cc1ccccc1)[C@@H](O)[C@@H](NCc1ccccc1)C(=O)N[C@H](C(=O)NCc1ccccc1)C(C)C	2000 nM	17.1 nM
CC(C)[C@H](NC(=O)OCc1ccccc1)C(=O)N[C@@H](Cc1ccccc1)[C@@H](O)[C@@H](SCc1ccccc1)C(=O)N[C@H](C(=O)NCc1ccccc1)C(C)C	330 nM	10 nM
CC(C)[C@H](NC(=O)OCc1ccccc1)C(=O)N[C@@H](Cc1ccccc1)[C@@H](O)[C@@H](NCc1ccccc1)C(=O)N[C@@H](C(=O)NCc1ccccc1)C(C)(C)C.CC(C)[C@H](NC(=O)OCc1ccccc1)C(=O)N[C@@H](Cc1ccccc1)[C@@H](O)[C@@H](NCc1ccccc1)C(=O)N[C@H](C(=O)NCc1ccccc1)C(C)(C)C (stereo in doubt; 32(5:1))	–	20 nM
CC(C)[C@H](NC(=O)OCc1ccccc1)C(=O)N[C@@H](Cc1ccccc1)[C@@H](O)[C@@H](NCc1ccccc1)C(=O)N[C@@H](C(=O)NCc1ccccc1)C(C)(C)C.CC(C)[C@H](NC(=O)OCc1ccccc1)C(=O)N[C@@H](Cc1ccccc1)[C@@H](O)[C@@H](NCc1ccccc1)C(=O)N[C@H](C(=O)NCc1ccccc1)C(C)(C)C (stereo in doubt; 33(4:1))	> 3000 nM	> 3000 nM

From ChEMBL document CHEMBL1127464, “Inhibitors of HIV-1 proteinase containing 2-heterosubstituted 4-amino-3-hydroxy-5-phenylpentanoic acid: synthesis, enzyme inhibition, and antiviral activity” (J Med Chem, 1994)
